Measurements reported in ChEMBL document CHEMBL1140315, “Design and synthesis of the first generation of novel potent, selective, and in vivo active (benzothiazol-2-yl)acetonitrile inhibitors of the c-Jun N-terminal kinase” (J Med Chem, 2005).

How the values were obtained:
[1] = target: MAP kinase-activated protein kinase 2 (Homo sapiens, UniProt P49137); experiment: Inhibition of MAP kinase-activated protein kinase 2
[2] = target: Serine/threonine-protein kinase Sgk1 (Homo sapiens, UniProt O00141); experiment: Inhibition of SGK; Range is 5-10
Chain of Serine/threonine-protein kinase Sgk1 (O00141 whole entry): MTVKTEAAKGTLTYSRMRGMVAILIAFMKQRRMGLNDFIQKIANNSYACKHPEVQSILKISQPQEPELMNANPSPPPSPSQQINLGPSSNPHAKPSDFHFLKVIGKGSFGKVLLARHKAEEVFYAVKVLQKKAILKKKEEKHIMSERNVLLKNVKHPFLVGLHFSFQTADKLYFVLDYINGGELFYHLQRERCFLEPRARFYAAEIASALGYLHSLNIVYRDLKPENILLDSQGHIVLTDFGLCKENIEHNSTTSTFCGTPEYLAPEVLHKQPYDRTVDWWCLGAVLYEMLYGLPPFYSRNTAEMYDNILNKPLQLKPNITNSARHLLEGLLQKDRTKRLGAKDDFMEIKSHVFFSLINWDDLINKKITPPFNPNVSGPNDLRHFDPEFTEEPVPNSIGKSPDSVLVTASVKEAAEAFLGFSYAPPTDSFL

[3] = target: Dual specificity mitogen-activated protein kinase kinase 7 (Homo sapiens, UniProt O14733); experiment: Inhibition of mitogen activated protein kinase kinase 7 beta
[4] = Oral bioavailability in rat; format: ADME, organism-based; conditions: in vivo, read-out: Bioavailabiility
[5] = target: Serine/threonine-protein kinase Chk1 (Homo sapiens, UniProt O14757); experiment: Inhibition of CHK1 kinase
[6] = Inhibition of p56 lck tyrosine kinase
[7] = Inhibition of PI3k-gamma
[8] = target: Proto-oncogene tyrosine-protein kinase Src (Homo sapiens, UniProt P12931); experiment: Inhibition of c-SRC tyrosine kinase
[9] = target: 3-phosphoinositide-dependent protein kinase 1 (Homo sapiens, UniProt O15530); experiment: Inhibitory concentration against PDK 1
Chain of 3-phosphoinositide-dependent protein kinase 1 (O15530 whole entry): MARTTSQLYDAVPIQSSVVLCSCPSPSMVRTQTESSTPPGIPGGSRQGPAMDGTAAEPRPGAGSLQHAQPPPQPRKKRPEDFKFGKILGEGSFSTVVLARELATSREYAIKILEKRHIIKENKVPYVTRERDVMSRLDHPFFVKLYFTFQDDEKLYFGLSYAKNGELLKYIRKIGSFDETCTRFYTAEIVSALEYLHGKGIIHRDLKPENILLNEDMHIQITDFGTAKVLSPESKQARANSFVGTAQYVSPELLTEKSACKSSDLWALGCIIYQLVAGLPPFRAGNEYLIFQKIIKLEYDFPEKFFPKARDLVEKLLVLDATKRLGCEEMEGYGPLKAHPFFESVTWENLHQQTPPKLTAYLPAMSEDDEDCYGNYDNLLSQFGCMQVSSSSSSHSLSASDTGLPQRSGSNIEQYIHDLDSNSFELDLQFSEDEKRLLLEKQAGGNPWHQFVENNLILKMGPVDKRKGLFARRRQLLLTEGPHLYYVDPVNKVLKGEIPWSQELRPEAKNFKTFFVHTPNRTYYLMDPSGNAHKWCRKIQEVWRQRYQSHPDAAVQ

[10] = target: Inhibitor of nuclear factor kappa-B kinase subunit beta (Homo sapiens, UniProt O14920); experiment: Inhibition of IKKB kinase
Chain of Inhibitor of nuclear factor kappa-B kinase subunit beta (O14920 whole entry): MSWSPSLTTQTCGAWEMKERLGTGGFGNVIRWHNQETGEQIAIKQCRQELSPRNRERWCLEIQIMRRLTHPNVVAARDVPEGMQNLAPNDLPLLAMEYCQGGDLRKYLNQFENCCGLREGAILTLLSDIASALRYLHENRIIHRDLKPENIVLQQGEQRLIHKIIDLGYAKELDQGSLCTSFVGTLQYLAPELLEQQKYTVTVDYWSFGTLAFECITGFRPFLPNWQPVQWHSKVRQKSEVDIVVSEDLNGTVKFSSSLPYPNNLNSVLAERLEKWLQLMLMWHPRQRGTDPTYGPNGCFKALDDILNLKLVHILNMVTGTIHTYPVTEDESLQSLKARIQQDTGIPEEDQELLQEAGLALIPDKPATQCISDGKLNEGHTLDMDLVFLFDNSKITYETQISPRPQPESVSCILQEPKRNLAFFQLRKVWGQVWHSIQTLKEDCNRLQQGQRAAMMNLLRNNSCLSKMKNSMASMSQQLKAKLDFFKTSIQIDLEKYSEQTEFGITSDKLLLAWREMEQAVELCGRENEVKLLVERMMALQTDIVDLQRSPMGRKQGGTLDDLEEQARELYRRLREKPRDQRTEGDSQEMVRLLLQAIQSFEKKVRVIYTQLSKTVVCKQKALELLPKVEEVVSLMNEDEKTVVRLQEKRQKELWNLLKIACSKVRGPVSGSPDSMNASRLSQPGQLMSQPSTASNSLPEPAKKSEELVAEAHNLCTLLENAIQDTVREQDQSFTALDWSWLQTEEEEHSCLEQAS

[11] = target: Tyrosine-protein kinase Blk (Homo sapiens, UniProt P51451); experiment: Inhibition of BLK; Range is 5-10
Chain of Tyrosine-protein kinase Blk (P51451 whole entry): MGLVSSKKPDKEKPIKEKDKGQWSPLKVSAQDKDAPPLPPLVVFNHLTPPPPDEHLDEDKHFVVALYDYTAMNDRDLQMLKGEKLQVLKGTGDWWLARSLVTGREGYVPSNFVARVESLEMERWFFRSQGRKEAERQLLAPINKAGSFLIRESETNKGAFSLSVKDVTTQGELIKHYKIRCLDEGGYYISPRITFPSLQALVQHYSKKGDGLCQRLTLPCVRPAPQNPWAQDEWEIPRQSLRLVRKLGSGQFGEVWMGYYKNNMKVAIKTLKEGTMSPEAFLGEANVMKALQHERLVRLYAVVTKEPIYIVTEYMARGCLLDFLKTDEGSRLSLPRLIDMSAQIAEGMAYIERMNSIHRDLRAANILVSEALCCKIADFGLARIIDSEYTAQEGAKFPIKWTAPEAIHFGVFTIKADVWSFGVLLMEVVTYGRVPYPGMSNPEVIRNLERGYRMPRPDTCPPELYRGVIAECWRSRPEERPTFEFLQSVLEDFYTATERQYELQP

[12] = target: RAF proto-oncogene serine/threonine-protein kinase (Homo sapiens, UniProt P04049); experiment: Inhibition of RAF proto-oncogene serine/threonine protein kinase
[13] = target: Rho-associated protein kinase 2 (Homo sapiens, UniProt O75116); experiment: Inhibition of protein kinase ROCK2; Range is 5-10
[14] = target: Mitogen-activated protein kinase 3 (Homo sapiens, UniProt P27361); experiment: Inhibition of ERK1 kinase
[15] = target: RAC-alpha serine/threonine-protein kinase (Homo sapiens, UniProt P31749); experiment: Inhibition of AKT kinase
Chain of RAC-alpha serine/threonine-protein kinase (P31749 whole entry): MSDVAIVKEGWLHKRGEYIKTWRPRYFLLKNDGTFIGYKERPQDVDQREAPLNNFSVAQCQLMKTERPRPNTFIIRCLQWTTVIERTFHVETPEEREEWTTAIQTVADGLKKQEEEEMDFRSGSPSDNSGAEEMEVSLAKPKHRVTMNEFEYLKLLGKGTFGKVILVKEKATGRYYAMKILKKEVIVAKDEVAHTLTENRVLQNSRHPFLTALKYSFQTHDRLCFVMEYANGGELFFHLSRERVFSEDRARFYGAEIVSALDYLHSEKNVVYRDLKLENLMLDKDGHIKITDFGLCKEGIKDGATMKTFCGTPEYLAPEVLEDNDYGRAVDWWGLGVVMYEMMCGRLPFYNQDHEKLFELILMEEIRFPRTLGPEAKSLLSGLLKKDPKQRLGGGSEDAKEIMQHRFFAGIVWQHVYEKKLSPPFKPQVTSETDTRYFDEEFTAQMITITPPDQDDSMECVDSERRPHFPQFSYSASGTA

Jurkat = experiment: Ability to inhibit IL-2 production induced with phorbol-12, myristate-13 acetate and ionomycin in Jurkat T cell at the concentration of 10 uM; format: functional; conditions: Homo sapiens
Procedure, shortened: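 Jurkat human T cell leukemia cells in RPMI 1640 with 10% heat-inactivated FCS, plated at 2 × 10⁵ cells/well. Compounds added in 0.1% DMSO and preincubated 30 min at 37 °C. Cells then stimulated with PMA + ionomycin (0.1 and 1 µM final) for 24 h at 37 °C. IL-2 in the supernatant measured by sandwich ELISA against a recombinant human IL-2 standard.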

[16] = target: Mitogen-activated protein kinase 9 (Homo sapiens, UniProt P45984); experiment: Inhibitory concentration against c-Jun N-Terminal kinase 2
[17] = target: MAP kinase-activated protein kinase 5 (Homo sapiens, UniProt Q8IW41); experiment: Inhibition of protein kinase PRAK
Chain of MAP kinase-activated protein kinase 5 (Q8IW41 whole entry): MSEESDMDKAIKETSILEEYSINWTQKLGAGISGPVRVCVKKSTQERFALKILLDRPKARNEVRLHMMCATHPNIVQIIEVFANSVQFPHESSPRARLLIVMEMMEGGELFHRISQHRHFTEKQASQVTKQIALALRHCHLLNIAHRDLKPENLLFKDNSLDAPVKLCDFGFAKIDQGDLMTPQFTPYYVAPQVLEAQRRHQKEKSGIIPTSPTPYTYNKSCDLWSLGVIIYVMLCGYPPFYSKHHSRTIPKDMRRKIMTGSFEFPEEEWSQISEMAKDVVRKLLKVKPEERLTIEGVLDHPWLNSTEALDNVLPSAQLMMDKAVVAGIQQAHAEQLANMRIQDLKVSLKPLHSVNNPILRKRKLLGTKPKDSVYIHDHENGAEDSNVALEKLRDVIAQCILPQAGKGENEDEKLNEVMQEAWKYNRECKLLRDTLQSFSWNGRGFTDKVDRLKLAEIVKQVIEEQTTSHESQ

[18] = target: Protein kinase C alpha type (Homo sapiens, UniProt P17252); experiment: Inhibition of protein kinase C alpha
[19] = target: Dual specificity mitogen-activated protein kinase kinase 6 (Homo sapiens, UniProt P52564); experiment: Inhibition of Mitogen activated protein kinase 6; Range is 5-10
[20] = target: Ribosomal protein S6 kinase (P70S6K) (Homo sapiens, UniProt P23443+Q9UBS0); experiment: Inhibition of p70S6K; format: protein-complex assay
Chain of Ribosomal protein S6 kinase (P70S6K) (Q9UBS0 whole entry): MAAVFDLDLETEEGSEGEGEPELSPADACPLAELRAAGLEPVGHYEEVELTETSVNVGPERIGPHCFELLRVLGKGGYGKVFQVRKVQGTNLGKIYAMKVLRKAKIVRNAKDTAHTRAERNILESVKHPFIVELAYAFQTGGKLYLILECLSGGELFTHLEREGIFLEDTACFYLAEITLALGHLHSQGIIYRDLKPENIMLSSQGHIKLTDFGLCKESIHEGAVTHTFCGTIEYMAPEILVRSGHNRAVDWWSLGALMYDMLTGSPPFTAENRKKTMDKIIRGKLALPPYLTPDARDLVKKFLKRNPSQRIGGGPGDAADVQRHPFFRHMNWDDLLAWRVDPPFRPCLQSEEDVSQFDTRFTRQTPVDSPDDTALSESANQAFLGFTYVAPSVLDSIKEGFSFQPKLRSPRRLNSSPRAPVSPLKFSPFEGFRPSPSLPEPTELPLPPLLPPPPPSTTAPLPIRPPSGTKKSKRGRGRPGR
Chain of Ribosomal protein S6 kinase (P70S6K) (P23443 whole entry): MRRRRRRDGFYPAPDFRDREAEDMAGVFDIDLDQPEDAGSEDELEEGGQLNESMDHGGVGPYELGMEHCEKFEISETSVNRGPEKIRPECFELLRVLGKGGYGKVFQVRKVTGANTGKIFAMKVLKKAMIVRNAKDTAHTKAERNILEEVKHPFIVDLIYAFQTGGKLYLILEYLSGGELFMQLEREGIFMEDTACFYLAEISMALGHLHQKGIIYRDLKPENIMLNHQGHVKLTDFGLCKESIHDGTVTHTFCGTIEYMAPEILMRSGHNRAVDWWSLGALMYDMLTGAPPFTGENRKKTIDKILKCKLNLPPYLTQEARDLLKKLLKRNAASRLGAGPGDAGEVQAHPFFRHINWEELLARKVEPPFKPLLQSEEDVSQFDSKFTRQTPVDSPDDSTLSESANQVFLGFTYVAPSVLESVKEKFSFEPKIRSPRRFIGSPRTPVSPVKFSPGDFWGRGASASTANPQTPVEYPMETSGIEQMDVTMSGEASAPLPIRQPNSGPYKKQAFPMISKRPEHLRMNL

[21] = target: Mitogen-activated protein kinase 8 (Homo sapiens, UniProt P45983); experiment: Inhibition of c-Jun N-Terminal kinase 1
[22] = target: Dual specificity mitogen-activated protein kinase kinase 1 (Homo sapiens, UniProt Q02750); experiment: Inhibition of mitogen activated protein kinase kinase 1 (MEK1)
[23] = target: Ribosomal protein S6 kinase alpha-5 (Homo sapiens, UniProt O75582); experiment: Inhibition of MSK-1 kinase; Range is 5-10
[24] = target: Mitogen-activated protein kinase 14 (Homo sapiens, UniProt Q16539); experiment: Inhibition of MAP kinase p38 alpha
Mus musculus = experiment: Dose administered orally to decrease TNF alpha plasma level in mice; format: functional; conditions: po
Procedure, shortened: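 Groups of six mice. LPS endotoxin (O111:B4, 0.3 mg/kg) given i.p. 15 min later. Plasma TNF-α measured by ELISA in heparinized blood collected by decapitation. Data given as mean ± SEM, analysed by one-way ANOVA with Dunnett's t-test.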

[25] = target: Cyclin-dependent kinase 2/cyclin A (Homo sapiens, UniProt P24941); experiment: Inhibition of CDK2/cyclin A; format: protein-complex assay
[26] = target: Dual specificity mitogen-activated protein kinase kinase 4 (Homo sapiens, UniProt P45985); experiment: Inhibition of Mitogen activated protein kinase kinase 4
[27] = target: Mitogen-activated protein kinase 10 (Rattus norvegicus, UniProt P49187); experiment: Inhibition of rat c-Jun N-terminal kinase 3
Chain of Mitogen-activated protein kinase 10 (P49187 whole entry): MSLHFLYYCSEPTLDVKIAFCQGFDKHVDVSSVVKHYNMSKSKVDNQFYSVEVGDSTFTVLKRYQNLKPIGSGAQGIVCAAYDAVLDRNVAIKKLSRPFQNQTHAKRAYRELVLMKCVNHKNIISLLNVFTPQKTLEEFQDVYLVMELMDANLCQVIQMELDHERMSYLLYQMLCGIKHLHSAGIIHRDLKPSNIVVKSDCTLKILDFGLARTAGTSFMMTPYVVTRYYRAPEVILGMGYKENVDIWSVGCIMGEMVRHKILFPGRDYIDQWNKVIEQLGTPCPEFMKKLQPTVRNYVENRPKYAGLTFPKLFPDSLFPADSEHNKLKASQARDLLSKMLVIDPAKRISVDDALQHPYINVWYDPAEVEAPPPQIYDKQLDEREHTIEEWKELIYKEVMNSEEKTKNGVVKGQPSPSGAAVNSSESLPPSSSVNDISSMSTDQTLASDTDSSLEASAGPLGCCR

N#C/C(=C1/Nc2ccccc2S1)c1ccnc(NCCc2cccnc2)n1.O=C(O)C(F)(F)F.O=C(O)C(F)(F)F
IC50 [1]: > 10000 nM
IC50 [2]: 10000 nM
IC50 [3]: > 10000 nM
bioavailability [4]: 38%
IC50 [5]: > 10000 nM
IC50 [6]: > 10000 nM
IC50 [7]: > 10000 nM
IC50 [8]: 1100 nM
IC50 [9]: > 10000 nM
IC50 [10]: > 10000 nM
IC50 [11]: 10000 nM
IC50 [12]: 1200 nM
IC50 [13]: 10000 nM
IC50 [14]: > 10000 nM
IC50 [15]: > 10000 nM
inhibition at 10 µM (Jurkat): 90%
IC50 [16]: 220 nM
IC50 [17]: > 10000 nM
IC50 [18]: > 10000 nM
IC50 [19]: 10000 nM
IC50 [20]: > 10000 nM
IC50 [21]: 150 nM
IC50 [22]: > 10000 nM
IC50 [23]: 10000 nM
IC50 [24]: 4800 nM
ED50 (Mus musculus): 3 mg/kg
IC50 [25]: 1400 nM
IC50 [26]: > 10000 nM

N#C/C(=C1/Nc2ccccc2S1)c1ccnc(N2CCOCC2)n1
IC50 [27]: 2900 nM

N#C/C(=C1/Nc2ccccc2S1)c1ccnc(NCCn2cncn2)n1
IC50 [27]: 397 nM

N#C/C(=C1/Nc2ccccc2S1)c1ccnc(NCCc2cccc(F)c2)n1
IC50 [27]: 1810 nM

N#C/C(=C1/Nc2ccccc2S1)c1ccnc(NCc2nn[nH]n2)n1
IC50 [27]: > 5000 nM

N#C/C(=C1/Nc2ccccc2S1)c1ccnc(NCCCn2ccnc2)n1
IC50 [27]: 147 nM
inhibition at 10 µM (Jurkat): 31%

N#C/C(=C1/Nc2ccccc2S1)c1ccnc(NCc2ccncc2)n1
IC50 [27]: 340 nM

CN1/C(=C(/C#N)c2ccnc(Cl)n2)Sc2ccccc21
IC50 [27]: > 5000 nM

N#C/C(=C1/Nc2ccccc2S1)c1ccncn1
IC50 [27]: > 5000 nM

N#CC(=C1Nc2ccccc2N1)c1nc(Cl)ncc1Br
IC50 [27]: > 5000 nM

N#C/C(=C1/Nc2ccccc2S1)c1ccnc(NCCc2ccc([N+](=O)[O-])cc2)n1
IC50 [27]: 600 nM

Cc1ccc(CCNc2nccc(/C(C#N)=C3\Nc4ccccc4S3)n2)cc1
IC50 [27]: > 5000 nM

CN(C)c1nccc(/C(C#N)=C2\Nc3ccccc3S2)n1
IC50 [27]: 9400 nM

N#C/C(=C1/Nc2ccccc2S1)c1ccnc(N)n1
IC50 [27]: 7500 nM

CCCN(CCC)c1nccc(/C(C#N)=C2\Nc3ccccc3S2)n1
IC50 [27]: > 5000 nM

N#C/C(=C1/Nc2ccccc2S1)c1ccnc(NCCO)n1
IC50 [27]: 510 nM

N#C/C(=C1/Nc2ccccc2S1)c1ccnc(NCc2cccnc2)n1
IC50 [27]: 337 nM
inhibition at 10 µM (Jurkat): 95%

CN(C)CCCNc1nccc(/C(C#N)=C2\Nc3ccccc3S2)n1
IC50 [27]: 1640 nM

N#C/C(=C1/Nc2ccccc2S1)c1ccnc(NCCCN)n1
IC50 [27]: 707 nM

N#C/C(=C1/Nc2ccccc2S1)c1ccnc(NCCc2ccc(F)cc2)n1
IC50 [27]: > 5000 nM
inhibition at 10 µM (Jurkat): 0%

N#C/C(=C1/Nc2ccccc2S1)c1ccnc(NN)n1
IC50 [27]: 500 nM

COCCNc1nccc(/C(C#N)=C2\Nc3ccccc3S2)n1
IC50 [27]: 820 nM

N#C/C(=C1/Nc2ccccc2S1)c1ccnc(NCCCN2CCOCC2)n1
IC50 [27]: 407 nM

N#C/C(=C1/Nc2ccccc2S1)c1ccnc(NCCCO)n1
IC50 [27]: 660 nM

Cc1cc(/C(C#N)=C2\Nc3ccccc3S2)nc(Cl)n1
IC50 [27]: > 5000 nM

COC1CCN(c2nccc(/C(C#N)=C3\Nc4ccccc4S3)n2)CC1
IC50 [27]: 7200 nM

CCCN(CCCNc1nccc(/C(C#N)=C2\Nc3ccccc3S2)n1)C(=O)CC
IC50 [27]: 1340 nM

N#C/C(=C1/Nc2ccccc2S1)c1ccnc(NCCc2c[nH]cn2)n1
IC50 [27]: 80 nM
inhibition at 10 µM (Jurkat): 80%

N#C/C(=C1/Nc2ccccc2S1)c1ccnc(NCCc2ccc(Br)cc2)n1
IC50 [27]: > 5000 nM

CCO/C(O)=C(\c1ccnc(Cl)n1)c1nc2ccccc2s1
IC50 [27]: > 5000 nM

N#C/C(=C1/Nc2ccccc2S1)c1ccnc(NCCc2ccc(Cl)c(Cl)c2)n1
IC50 [27]: > 5000 nM

N#C/C(=C1/Nc2ccccc2S1)c1ccnc(N2CCNCC2)n1
IC50 [27]: 6600 nM

N#C/C(=C1/Nc2cc(C(F)(F)F)ccc2S1)c1ccnc(Cl)n1
IC50 [27]: 993 nM

N#C/C(=C1/Nc2ccccc2S1)c1ccnc(NCCc2ccccc2F)n1
IC50 [27]: 273 nM
inhibition at 10 µM (Jurkat): 90%

Cn1cnc(CCNc2nccc(/C(C#N)=C3\Nc4ccccc4S3)n2)c1
IC50 [27]: 65 nM

N#C/C(=C1/Nc2ccccc2S1)c1ccnc(NCCc2ccc(S(N)(=O)=O)cc2)n1
IC50 [27]: 41 nM

N#C/C(=C1/Nc2ccccc2S1)c1ccnc(NCCN)n1
IC50 [27]: 1490 nM

N#C/C(=C1/Nc2ccccc2S1)c1ccnc(NCc2ccccc2)n1
IC50 [27]: 6500 nM

N#C/C(=C1/Nc2ccccc2S1)c1ccnc(NCCc2ccccn2)n1
IC50 [27]: 250 nM
inhibition at 10 µM (Jurkat): 60%

N#C/C(=C1/Nc2ccccc2S1)c1ccnc(Cl)n1
IC50 [27]: 250 nM
inhibition at 10 µM (Jurkat): 90%

N#C/C(=C1/Nc2ccccc2S1)c1ccnc(NCc2ccccn2)n1
IC50 [27]: 650 nM

CN1CCN(c2nccc(/C(C#N)=C3\Nc4ccccc4S3)n2)CC1
IC50 [27]: 6800 nM

N#C/C(=C1/Nc2ccccc2S1)c1ccnc(NCCN2CCCCC2)n1
IC50 [27]: 3740 nM

N#C/C(=C1/Nc2ccccc2S1)c1ccnc(NCCn2ccc3ccccc32)n1
IC50 [27]: 458 nM

CNc1nccc(/C(C#N)=C2\Nc3ccccc3S2)n1
IC50 [27]: 950 nM

COc1ccc(CCNc2nccc(/C(C#N)=C3\Nc4ccccc4S3)n2)cc1
IC50 [27]: 3080 nM

N#C/C(=C1/Nc2ccccc2S1)c1ccnc(NCCCn2cccn2)n1
IC50 [27]: 583 nM

N#C/C(=C1/Nc2ccccc2S1)c1ccnc(NCCN2CCOCC2)n1
IC50 [27]: 760 nM

N#C/C(=C1/Nc2ccccc2S1)c1ccnc(NCCc2ccccc2)n1
IC50 [27]: > 5000 nM

CNCCCN(C)c1nccc(/C(C#N)=C2\Nc3ccccc3S2)n1
IC50 [27]: 1320 nM

Cn1cncc1CCNc1nccc(/C(C#N)=C2\Nc3ccccc3S2)n1
inhibition at 10 µM (Jurkat): 100%

CCCNc1nccc(/C(C#N)=C2\Nc3ccccc3S2)n1
IC50 [27]: > 5000 nM

N#C/C(=C1/Nc2ccccc2S1)c1ccnc(NCCc2ccc(N)cc2)n1
IC50 [27]: 80 nM
inhibition at 10 µM (Jurkat): 80%

N#C/C(=C1/Nc2ccccc2S1)c1cccc(Cl)n1
IC50 [27]: > 5000 nM

N#C/C(=C1/Nc2ccccc2S1)c1ccnc(NCCc2ccc(O)cc2)n1
IC50 [27]: 3500 nM

CN1CCN(CCCNc2nccc(/C(C#N)=C3\Nc4ccccc4S3)n2)CC1
inhibition at 10 µM (Jurkat): 83%

CN(C)CCNc1nccc(/C(C#N)=C2\Nc3ccccc3S2)n1
IC50 [27]: 1300 nM

N#C/C(=C1/Nc2ccccc2S1)c1ccnc(NCCc2cccc(Cl)c2)n1
IC50 [27]: > 5000 nM

N#C/C(=C1/Nc2ccccc2S1)c1cc(Br)nc(Cl)n1
IC50 [27]: 350 nM
